The values below come from ChEMBL document CHEMBL5236607, “Membrane-Active Cyclic Amphiphilic Peptides: Broad-Spectrum Antibacterial Activity Alone and in Combination with Antibiotics” (J Med Chem, 2022).

Active and inactive are the calls of the source. The rule behind the calls is not given here.

Data set [1] in a line: Hemolytic activity in human RBC incubated for 2 hrs by spectrophotometric assay. The class given is toxicity, cell-based, Erythrocyte. The conditions noted are these: human red blood cells (RBC). The gist of the method: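 Human RBCs with buffy coat removed, washed in PBS pH 7.4. Two-fold peptide dilutions in PBS mixed 1:1 with 4% (v/v) RBC suspension. Incubation 2 h at 37 °C without agitation, then centrifugation. Supernatant hemoglobin read at 567 nm. PBS set 0% and 1% Triton X-100 set 100% lysis. Triplicate.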

Data set [2] can be described thus: Therapeutic index, ratio of HC50 for human RBC to MIC for methicillin resistant Staphylococcus aureus ATCC BAA-1556. Put shortly:
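Human RBCs washed in PBS pH 7.4 and mixed 1:1 with two-fold peptide dilutions (4% v/v suspension), 2 h at 37 °C. Hemoglobin in supernatant read at 567 nm against PBS (0%) and 1% Triton X-100 (100%). HC50 is the concentration giving 50% hemolysis. Index is HC50 divided by MIC against MRSA.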

The nature of data set [3]: Membrano-lytic effect in mammalian membrane mimic DOPC/cholesterol (10:1) large unilamellar vesicles assessed as calcein leakage measured at 50 microg/ml measured after 100 mins by multimode microplate reader assay. The class given is cell membranes. The settings on record: dose 50.0 µg/ml. Put shortly: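 Calcein (70 mM) loaded into extruded 100 nm LUVs: DOPC:DOPG 7:3 (w/w) as the bacterial mimic, DOPC/cholesterol 10:1 (w/w) as the mammalian mimic. Free dye removed by gel filtration. Liposomes at 40 μM final lipid in PBS mixed 1:1 with peptide (5–50 μg/mL). Fluorescence (ex 490/em 520 nm) read every 10 min for 100 min; Triton X-100 defines 100% release. Triplicate.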

Data set [4] concerns Escherichia coli. Put plainly: Induction of resistance development in Escherichia coli ATCC 25922 assessed as increase in MIC by microtiter plate reader assay. The class given is functional, organism-based.
Data set [5] has as its system Staphylococcus aureus. Put plainly: Induction of resistance development in methicillin resistant Staphylococcus aureus ATCC BAA-1556 assessed as increase in MIC by microtiter plate reader assay. The class given is functional, organism-based. Put shortly:
(§1)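 Serial passage resistance assay with 2-fold microdilution MICs in 96-well plates. Each passage takes the well with the highest concentration still permitting growth, adjusts it to 0.5 McFarland, and dilutes it to a final 5 × 10^5 CFU/mL for the next passage. Eighteen passages; MIC recorded at each. Triplicate.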

Data set [6] deals with Staphylococcus aureus. Put plainly: Induction of resistance development in Staphylococcus aureus ATCC 29213 assessed as increase in MIC by microtiter plate reader assay. The data set is classed as functional, organism-based. The gist of the method:
as §1

In data set [7] the test system is Escherichia coli. As to the kind of experiment: Induction of resistance development in Escherichia coli ATCC BAA-2452 assessed as increase in MIC by microtiter plate reader assay. The class given is functional, organism-based. Put shortly: as §1
Another data set has as its system Pseudomonas aeruginosa. As to the kind of experiment: Antibacterial activity against Pseudomonas aeruginosa ATCC […] incubated for 24 hrs by checkerboard assay. The class given is functional.
The next data set deals with Klebsiella pneumoniae. As to the kind of experiment: Antibacterial activity against Klebsiella pneumoniae ATCC BAA-1705 incubated for 24 hrs by checkerboard assay. The class given is functional.
Data set [8] deals with Staphylococcus aureus. Put plainly: Antibacterial activity against methicillin resistant Staphylococcus aureus ATCC BAA-1556 incubated for 24 hrs by checkerboard assay. The class given is functional.

A word on the HC50: it is the concentration giving 50% haemolysis. A lower HC50 goes with stronger haemolysis. In data set [1], `N=C(N)NCCC[C@@H]1NC(=O)[C@H](CCCNC(=N)N)NC(=O)[C@H](CCCNC(=N)N)NC(=O)[C@H](Cc2c[nH]c3ccccc23)NC(=O)[C@H](Cc2c[nH]c3ccccc23)NC(=O)[C@H](Cc2c[nH]c3ccccc23)NC(=O)[C@H](Cc2c[nH]c3ccccc23)NC(=O)[C@H](Cc2c[nH]c3ccccc23)NC(=O)[C@H](CCCNC(=N)N)NC1=O` returned an HC50 at 2 h of 100 µg/mL. In data set [2], the TI came out at 12.5.

As to `CCCCCCCCCC(=O)N[C@@H](Cc1c[nH]c2ccccc12)C(=O)N[C@H](CC(N)=O)C(=O)N[C@@H](CC(=O)O)C(=O)N[C@@H]1C(=O)NCC(=O)N[C@@H](CCCN)C(=O)N[C@@H](CC(=O)O)C(=O)N[C@H](C)C(=O)N[C@@H](CC(=O)O)C(=O)NCC(=O)N[C@H](CO)C(=O)N[C@@H]([C@H](C)CC(=O)O)C(=O)N[C@@H](CC(=O)c2ccccc2N)C(=O)O[C@@H]1C`, the Activity in [3] is 7%. Also, the outcome in the data set with Escherichia coli [4], with Staphylococcus aureus [5], in the data set on Staphylococcus aureus [6] and with Escherichia coli [7] was Active.

As a reminder, the MIC is the lowest concentration found to suppress growth. Consider `C[C@@H](O)[C@H]1C(=O)N2C(C(=O)O)=C(S[C@@H]3CN[C@H](C(=O)N(C)C)C3)[C@H](C)[C@H]12` [MEROPENEM], for which the results for the MIC in the data set on Pseudomonas aeruginosa, in the data set with Klebsiella pneumoniae and in the data set with Staphylococcus aureus [8] were 32 µg/mL, 256 µg/mL and 32 µg/mL, respectively.
